# Source: ChEMBL document CHEMBL4190391 (J Med Chem, 2018)
# Experiments:
# [1] = tested on: Human immunodeficiency virus 1; experiment: Antiviral activity against wild type HIV1 NL4-3 infected in human MT4 cells assessed as reduction in p24 Gag protein production after 7 days by chemiluminescent enzyme immunoassay; format: functional, organism-based; settings: Human immunodeficiency virus 1, NL4-3, MT4, 168 h
# [2] = tested on: Human immunodeficiency virus 1; experiment: Antiviral activity against ATV resistant HIV1 harboring protease L23I/E34Q/K43I/M46I/I50L/G51A/L63P/A71V/V82A/T91A mutant infected in human MT4 cells assessed as reduction in p24 Gag protein production after 7 days by chemiluminescent enzyme immunoassay; format: functional, organism-based; settings: Human immunodeficiency virus 1, MT4, 168 h
# Summary of the method: (§1)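 Variants had been selected by passaging HIV-1 NL4-3 in MT-4 cells under increasing PI concentrations (up to 5 μM). Assays were run in duplicate; values are means (± S.D.) of two independent experiments.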
# [3] = tested on: Human immunodeficiency virus 1; experiment: Antiviral activity against LPV resistant HIV1 harboring protease L10F/[…]I54V/V82A mutant infected in human MT4 cells assessed as reduction in p24 Gag protein production after 7 days by chemiluminescent enzyme immunoassay; format: functional, organism-based; settings: Human immunodeficiency virus 1, MT4, 168 h; summary of the method: as §1
# [4] = tested on: Human immunodeficiency virus 1; experiment: Antiviral activity against APV resistant HIV1 harboring protease L10F/M46I/I50V/I85V mutant infected in human MT4 cells assessed as reduction in p24 Gag protein production after 7 days by chemiluminescent enzyme immunoassay; format: functional, organism-based; settings: Human immunodeficiency virus 1, MT4, 168 h; summary of the method: as §1
# [5] = tested on: Human immunodeficiency virus 1; experiment: Resistance index, ratio of EC50 for antiviral activity against ATV resistant HIV1 harboring protease L23I/E34Q/K43I/M46I/I50L/G51A/L63P/A71V/V82A/T91A mutant infected in human MT4 cells to EC50 for antiviral activity against wild type HIV1 NL4-3 infected in human MT4 cells; format: functional
# [6] = tested on: Human immunodeficiency virus 1; experiment: Resistance index, ratio of EC50 for antiviral activity against LPV resistant HIV1 harboring protease L10F/[…]I54V/V82A mutant infected in human MT4 cells to EC50 for antiviral activity against wild type HIV1 NL4-3 infected in human MT4 cells; format: functional
# [7] = tested on: Human immunodeficiency virus 1; experiment: Resistance index, ratio of EC50 for antiviral activity against APV resistant HIV1 harboring protease L10F/M46I/I50V/I85V mutant infected in human MT4 cells to EC50 for antiviral activity against wild type HIV1 NL4-3 infected in human MT4 cells; format: functional
# Protease = Protease (Human immunodeficiency virus 1, UniProt Q9YQ12); experiment: Inhibition of wild type HIV-1 NL4-3 protease expressed in Escherichia coli Rosetta (DE3)pLysS using Ac-Thr-Ile-Nle-Nle-Gln-Arg-NH2 as substrate by fluorescence assay
# [8] = tested on: Human immunodeficiency virus 1; experiment: Antiviral activity against HIV-1 LAI infected in human MT2 cells; format: functional, organism-based; settings: Human immunodeficiency virus 1, LAI
# Sequence of Protease (Q9YQ12 whole entry): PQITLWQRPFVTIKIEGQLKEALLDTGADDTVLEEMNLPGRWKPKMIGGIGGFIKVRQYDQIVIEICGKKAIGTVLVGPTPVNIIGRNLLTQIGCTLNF
SMILES,EC50 [1] [nM],EC50 [2] [nM],EC50 [3] [nM],EC50 [4] [nM],Ratio EC50 [5],Ratio EC50 [6],Ratio EC50 [7],Ki (Protease) [nM],IC50 [8] [nM]
CC(C)CN(C[C@@H](O)[C@H](Cc1ccccc1)NC(=O)O[C@H]1CCOC1)S(=O)(=O)c1ccc(N)cc1,87,> 1000,190,> 1000,11,2,>11,,
CC(C)CN(C[C@@H](O)[C@H](Cc1ccccc1)NC(=O)O[C@H]1CO[C@H]2OCC[C@H]21)S(=O)(=O)c1ccc(N)cc1,,24,,,,,,,
COc1ccc(S(=O)(=O)N(CC(C)C)C[C@@H](O)[C@H](Cc2ccccc2)NC(=O)O[C@H]2C[C@H]3CO[C@H]4OCC[C@@H]2[C@@H]34)cc1,,,,,,,,0.045,31
COc1ccc(S(=O)(=O)N(CC(C)C)C[C@@H](O)[C@H](Cc2ccccc2)NC(=O)O[C@@H]2C[C@@H]3CO[C@@H]4CCC[C@H]2[C@H]34)cc1,,,,,,,,4.55,> 1000
CC(C)CN(C[C@@H](O)[C@H](Cc1cc(F)cc(F)c1)NC(=O)O[C@H]1CC2CO[C@H]3OCC[C@@H]1[C@@H]23)S(=O)(=O)c1ccc2nc(NC3CC3)sc2c1 (stereo partly specified),2,1.5,2,0.32,1,2,0.3,0.012,0.023
COc1ccc(S(=O)(=O)N(CC(C)C)C[C@@H](O)[C@H](Cc2ccccc2)NC(=O)O[C@H]2C[C@@H]3CO[C@@H]4OC[C@H]2[C@H]34)cc1,,,,,,,,0.05,21
CC(C)CN(C[C@@H](O)[C@H](Cc1ccccc1)NC(=O)O[C@H]1CC2CO[C@H]3OCC[C@@H]1[C@@H]23)S(=O)(=O)c1ccc2nc(NC3CC3)sc2c1 (stereo partly specified),,,,,,,,0.01,1.4
COc1ccc(S(=O)(=O)N(CC(C)C)C[C@@H](O)[C@H](Cc2ccccc2)NC(=O)O[C@H]2C[C@H]3CCO[C@H]4OC[C@@H]2[C@@H]34)cc1,,,,,,,,0.005,29
CC(C)CN(C[C@@H](O)[C@H](Cc1cc(F)cc(F)c1)NC(=O)O[C@@H]1C[C@@H]2CO[C@@H]3OCC[C@H]1[C@H]23)S(=O)(=O)c1ccc2nc(NC3CC3)sc2c1,1.2,0.6,2,0.3,0.3,1,0.2,0.002,0.027
COC[C@@H]1C[C@@H]2[C@H]3[C@H](CO[C@H]3O1)C[C@@H]2OC(=O)N[C@@H](Cc1ccccc1)[C@H](O)CN(CC(C)C)S(=O)(=O)c1ccc(OC)cc1,,,,,,,,0.09,248
COc1ccc(S(=O)(=O)N(CC(C)C)C[C@@H](O)[C@H](Cc2ccccc2)NC(=O)O[C@H]2C[C@H]3CO[C@H]4CCC[C@@H]2[C@@H]34)cc1,,,,,,,,0.45,> 1000
COc1ccc(S(=O)(=O)N(CC(C)C)C[C@@H](O)[C@H](Cc2ccccc2)NC(=O)O[C@H]2C[C@H]3CO[C@H]4O[C@H](C)C[C@@H]2[C@@H]34)cc1,,,,,,,,0.05,130
COc1ccc(S(=O)(=O)N(CC(C)C)C[C@@H](O)[C@H](Cc2ccccc2)NC(=O)O[C@@H]2C[C@@H]3CO[C@@H]4OCC[C@H]2[C@H]34)cc1,,,,,,,,0.008,9
CC(C)CN(C[C@@H](O)[C@H](Cc1ccccc1)NC(=O)O[C@@H]1C[C@@H]2CO[C@@H]3OCC[C@H]1[C@H]23)S(=O)(=O)c1ccc2nc(NC3CC3)sc2c1,,,,,,,,0.5,0.9
COC(=O)N[C@H](C(=O)N[C@@H](Cc1ccccc1)[C@@H](O)CN(Cc1ccc(-c2ccccn2)cc1)NC(=O)[C@@H](NC(=O)OC)C(C)(C)C)C(C)(C)C [ATAZANAVIR],3.3,> 1000,29,70,>303,9,21,,
Cc1cccc(C)c1OCC(=O)N[C@@H](Cc1ccccc1)[C@@H](O)C[C@H](Cc1ccccc1)NC(=O)[C@H](C(C)C)N1CCCNC1=O [LOPINAVIR],,> 1000,> 1000,390,,,,,
